# Hits are enriched below; roughly 2.4% of the tested compounds scored in any of these assays.
# S1P4 antag – blocks the human S1P4 receptor; S1P4-expressing cells, antagonist mode, reporter read-out; O95977; inhibition, % at 4.98 µM; AID 1510; 220,000 tested, 0.26% active; in the data active = inhibition above about 29%;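 note: 0% = wells stimulated with agonist and 100% = vehicle wells without agonist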
# NPY Y2 blocker – antagonists of human neuropeptide Y receptor Y2; P49146; NPY-Y2 expressing cells, antagonist mode; inhibition, % at 2.7 µM; 140,000 tested, 0.99% active; AID 793; in the data active = inhibition above about 17%;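 note: 0% = vehicle with agonist challenge and 100% = reference antagonist with challenge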
# NPY-Y1 PAM-ag – human NPY-Y1 potentiation or agonism, primary screen. P25929. NPY-Y1 expressing cells, potentiator/agonist activation. activation, % at 3.6 µM. 220,000 tested, 0.37% active; in the data active = activation above about 33%, passing the limit was not always enough;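 note: cells stimulated with NPY at EC10 then isoproterenol at EC100; 0% = low agonist plus stimulus and 100% = saturating agonist plus stimulus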
# Target sequence (P25929 whole entry, looked up): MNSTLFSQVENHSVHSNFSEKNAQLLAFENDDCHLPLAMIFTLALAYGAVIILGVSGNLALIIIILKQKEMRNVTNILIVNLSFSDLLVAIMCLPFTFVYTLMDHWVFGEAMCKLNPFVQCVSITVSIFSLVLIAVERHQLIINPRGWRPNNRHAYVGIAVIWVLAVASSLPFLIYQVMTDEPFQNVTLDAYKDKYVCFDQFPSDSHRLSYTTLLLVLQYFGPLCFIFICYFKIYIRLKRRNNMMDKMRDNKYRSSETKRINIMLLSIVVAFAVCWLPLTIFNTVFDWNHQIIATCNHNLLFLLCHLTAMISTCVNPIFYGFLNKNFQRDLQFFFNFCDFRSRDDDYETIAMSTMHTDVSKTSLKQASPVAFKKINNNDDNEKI
# NPY-Y2 PAM-ag – potentiators or agonists of human neuropeptide Y receptor Y2; P49146; AID 1359; activation, % at 3.6 µM; 220,000 tested, 0.45% active; cells expressing NPY-Y2, potentiator/agonist read-out; in the data active = activation above about 27%;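 note: cells stimulated with NPY near EC25 plus isoproterenol at EC100; 0% = vehicle plus submaximal agonist and 100% = vehicle plus saturating agonist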
# NPY Y1 blocker – NPY-Y1 (human) receptor antagonism; 200,000 tested, 1% active; inhibition, % at 3.6 µM; P25929; HEK293-CNG Y1 cells, membrane potential fluorescence; NPY at EC95, then isoproterenol;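 active = inhibition above the campaign mean inhibition of all tested compounds plus 3 SD, cut at about 20% in these data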;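 note: 0% = DMSO wells given NPY plus isoproterenol and 100% = isoproterenol alone without NPY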
#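 Test system: HEK293 cells co-expressing NPY Y1 receptor and cyclic-nucleotide gated channel; Also added: NPY (25 nM), isoproterenol (1 µM), Ro 20-1724 (25 µM); Compound dosing: one concentration, 3.6 µM, in 0.4% DMSO; Timing: dye 3 h, compound 60 min room temperature, stimulation 45 min; Technique: Membrane-potential fluorescent dye readout.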
# S1P4 agonist – activates the human S1P4 receptor; activation, % at 4.98 µM; 220,000 tested, 0.35% active; O95977; S1P4-expressing cell line, agonist reporter assay; in the data active = activation above about 11%;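 note: 0% = DMSO vehicle and 100% = reference agonist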
# NPY-Y1 confirm – confirmation of human NPY-Y1 receptor potentiators or agonists; cell-based NPY-Y1 potentiator/agonist assay; 280 tested, 20% active; AID 1546; shares compounds with NPY-Y1 PAM-ag; activation, % at 3.6 µM;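 note: cells challenged with NPY at its EC10 plus isoproterenol stimulus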
# NPY-Y2 counter – NPY-Y2 potentiation or agonism as NPY-Y1 counter-screen; shares compounds with NPY-Y1 PAM-ag; 280 tested, 20% active; activation, % at 3.6 µM; HEK293-CNG cells, membrane-potential fluorescence (FLIPR), 1536-well; in the data active = activation above about 33%
# NPY-Y1 agonist – human NPY-Y1 agonism as potentiator counter-screen; shares compounds with NPY-Y1 PAM-ag; HEK293 Y1-CNGC, membrane potential fluorescence, agonist mode; activation, % at 3.6 µM; 280 tested, 50% active; AID 1697;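 active = percent activation above the mean of DMSO-only control wells plus 3 SD of those wells, cut at about 18% in these data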;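 note: cells challenged with isoproterenol plus Ro 20-1724 with no NPY in test wells; Y1 agonism lowers isoproterenol-driven cAMP and reduces probe fluorescence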
# NPY-Y2 agonist – human NPY-Y2 agonism as NPY-Y1 counter-screen | AID 1698 | activation, % at 3.6 µM | HEK293 Y2-CNGC, membrane potential fluorescence, agonist mode | 280 tested, 67% active | shares compounds with NPY-Y1 PAM-ag;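 active = activation above the solvent-only control wells' mean plus 3 SD, cut at about 11% in these data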;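 note: 0% = DMSO with isoproterenol and 100% = 40 nM NPY maximal response; agonism lowers cAMP so well fluorescence drops in active wells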
# CNGC inh 2 – blocks cyclic nucleotide gated channel in NPY-Y1 counter-screen; shares compounds with NPY-Y1 PAM-ag; HEK293-CNG parental, isoproterenol cAMP, membrane potential fluorescence; inhibition, % at 3.6 µM; 280 tested, 42% active; AID 1704;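 active = inhibition above the mean of stimulated solvent-only control wells plus 3 SD, cut at about 22% in these data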;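 note: 0% = isoproterenol-stimulated DMSO wells and 100% = unstimulated DMSO wells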
# NPY-Y2 confirm – confirmation of human NPY-Y2 receptor potentiators or agonists | activation, % at 3.6 µM | cell-based NPY-Y2 potentiator/agonist assay | 450 tested, 20% active | shares compounds with NPY-Y2 PAM-ag; in the data active = activation above about 33%
# NPY-Y1 potentiator – NPY-Y1 potentiation or agonism as NPY-Y2 counter-screen; 450 tested, 20% active; AID 1651; Y1 HEK293-CNG cells, membrane potential fluorescence; shares compounds with NPY-Y2 PAM-ag; activation, % at 3.6 µM;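 note: cells stimulated with submaximal NPY then isoproterenol with phosphodiesterase inhibitor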
# NPY-Y1 ag 2 – human NPY-Y1 agonism as NPY-Y2 potentiator counter-screen; 450 tested, 37% active; HEK293 Y1-CNGC, membrane potential fluorescence; AID 1702; shares compounds with NPY-Y2 PAM-ag; activation, % at 3.6 µM;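 active = activation above the mean of DMSO-only control wells plus 3 SD, cut at about 18% in these data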;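 note: cells stimulated with 1 µM isoproterenol plus the PDE inhibitor Ro 20-1724; 0% = isoproterenol with DMSO and no NPY and 100% = 40 nM NPY; Y1 agonists lower the membrane potential dye signal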
# CNGC inh – cyclic nucleotide gated channel inhibition as counter-screen; HEK293-CNG parental, isoproterenol cAMP, membrane potential fluorescence; 450 tested, 32% active; shares compounds with NPY-Y2 PAM-ag; inhibition, % at 3.6 µM;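 active = inhibition above the control-well mean plus 3 SD of those wells, cut at about 22% in these data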;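 note: 0% = DMSO with isoproterenol and 100% = DMSO without isoproterenol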
# NPY-Y2 ag 2 – counter-screen for NPY-Y2 potentiators: agonists of human NPY-Y2 | shares compounds with NPY-Y2 PAM-ag | HEK293 Y2/CNGC cells, membrane potential fluorescence, agonist mode | activation, % at 3.6 µM | 450 tested, 56% active;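 active = activation above the mean of solvent-only control wells plus 3 SD, cut at about 10% in these data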;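 note: cells stimulated by isoproterenol with no NPY added so direct agonism is tested; 0% = DMSO with isoproterenol alone and 100% = NPY at EC100 plus isoproterenol; agonism lowers probe fluorescence through less cAMP and CNG channel opening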
# S1P4 ag conf – human S1P4 agonism, confirmation. shares compounds with S1P4 agonist. S1P4 agonist cell-based reporter assay. activation, % at 4.98 µM. 740 tested, 7% active. AID 1523; in the data active = activation above about 12%;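 note: 0% = vehicle and 100% = full reference agonist response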
# S1P1 ag – activates human S1P1, counter-screen for S1P4 agonists | AID 1563 | 740 tested, 4% active | activation, % at 4.98 µM | shares compounds with S1P4 agonist | S1P1 agonist cell-based assay, activation; in the data active = activation above about 21%;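 note: 0% = vehicle wells and 100% = reference agonist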
# Target sequence (P21453 whole entry, looked up): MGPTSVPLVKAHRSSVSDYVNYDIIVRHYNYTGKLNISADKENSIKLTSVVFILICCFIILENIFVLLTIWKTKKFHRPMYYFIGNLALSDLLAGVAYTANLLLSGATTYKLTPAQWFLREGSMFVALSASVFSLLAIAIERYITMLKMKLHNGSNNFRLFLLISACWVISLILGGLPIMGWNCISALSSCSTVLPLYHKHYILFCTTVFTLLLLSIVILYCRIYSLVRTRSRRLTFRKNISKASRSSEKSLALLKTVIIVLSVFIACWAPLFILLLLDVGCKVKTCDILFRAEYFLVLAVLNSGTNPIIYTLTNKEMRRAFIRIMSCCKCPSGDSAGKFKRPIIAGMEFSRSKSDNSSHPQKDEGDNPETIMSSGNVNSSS
# S1P4 antag cf – confirmation of human S1P4 receptor antagonists; shares compounds with S1P4 antag; S1P4-expressing cell line, antagonist mode, reporter read-out; inhibition, % at 4.98 µM; 520 tested, 71% active; in the data active = inhibition above about 30%
# S1P1 antagonist – counter-screen for S1P4 antagonists: antagonists of human S1P1. inhibition, % at 4.98 µM. 520 tested, 37% active. shares compounds with S1P4 antag. cell-based S1P1 antagonist counterscreen, inhibition; in the data active = inhibition above about 40%;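 note: receptor stimulated with S1P near its EC80; 0% = agonist stimulated wells and 100% = vehicle only wells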
# * hit, by the source's call; x = no result shown. Cut-off read from the data, not from the text of the source, unless noted: active = activation above about 45%; inactive = the rest.
SMILES,S1P4 antag,NPY Y2 blocker,NPY-Y1 PAM-ag,NPY-Y2 PAM-ag,NPY Y1 blocker,S1P4 agonist,others
CC(=O)NC(Cc1ccc(N(CCCl)CCCl)cc1)C(=O)NC(CC(C)C)C(=O)O (centres undefined),-10,x,22,8,0,0,
COc1cc(/C=C(/C)[N+](=O)[O-])ccc1OCc1ccccc1Cl,54*,13,-7,5,8,-1,S1P4 antag cf=120*;S1P1 antagonist=148*
O=C1N(c2nncs2)CCN1[N+](=O)[O-],0,x,-10,-6,x,1,
CCC1(OC(=O)CN)C(=O)OCc2c1cc1n(c2=O)Cc2cc3ccccc3nc2-1 (centres undefined),92*,x,-12,1,x,3,S1P4 antag cf=64*;S1P1 antagonist=24
CC(CCc1ccccc1)NCCC#N (centres undefined),-18,x,56*,27,x,1,NPY-Y1 confirm=9;NPY-Y2 counter=9;NPY-Y1 agonist=8;NPY-Y2 agonist=2;CNGC inh 2=-4
CCCCn1c(NC(=O)c2ccco2)c(C(=O)OCC)c2nc3ccccc3nc21,31*,13,-1,-2,9,-1,S1P4 antag cf=16;S1P1 antagonist=5
CN1CCN(c2nc3ccccc3o2)CC1,5,x,-2,-9,x,-1,
O=P(Nc1ccccc1)(Nc1ccccc1)Oc1ccc(Cl)cc1,-13,1,41*,14,-2,-1,NPY-Y1 confirm=33;NPY-Y2 counter=20;NPY-Y1 agonist=23*;NPY-Y2 agonist=22*;CNGC inh 2=44*
CC(C)(C)NC(=O)C1CC2CCCCC2CN1 (centres undefined),2,x,5,1,0,1,
O=[N+]([O-])/C=C1/NCCN1Cc1ccc(Cl)nc1,-21,x,21,-3,2,4,
Cc1cc(C)n(-c2ccc(NN=C(C#N)C#N)cc2)n1,4,x,41,42*,x,0,NPY-Y2 confirm=9;NPY-Y1 potentiator=1;NPY-Y1 ag 2=-1;CNGC inh=5;NPY-Y2 ag 2=4
C1=C(c2c[nH]c3ccccc23)CCN(Cc2ccccc2)C1,-13,x,6,-6,-4,4,
CS(=O)(=O)N1CCN(C(=N)N[N+](=O)[O-])CC1,-11,x,13,-1,1,1,
COc1ccccc1N1CCN(Cc2cnc(-c3ccccc3)[nH]2)CC1,0,x,-33,-6,x,1,
CC(C)(C)c1cc([N+](=O)[O-])cc(C(C)(C)C)c1O,-6,x,-1,45*,7,1,NPY-Y2 confirm=-8;NPY-Y1 potentiator=-48;NPY-Y1 ag 2=-34;CNGC inh=-25;NPY-Y2 ag 2=-7
Cc1cc(=O)[nH]c(CCl)n1,-4,x,5,-4,-4,0,
CCOC(=O)c1sc(/N=C/c2c(O)n(-c3ccccc3)c(=O)[nH]c2=O)c(C#N)c1C,12,5,4,5,5,13*,S1P4 ag conf=-2;S1P1 ag=-2
NC(=S)c1cn(C2OC(CO)C(O)C2O)c2ncnc(N)c12 (centres undefined),100*,x,4,-25,x,0,S1P4 antag cf=112*;S1P1 antagonist=94*
Cc1cccc(-n2c(O)c(C)c(=O)[nH]c2=S)c1,-6,x,17,-8,0,56*,S1P4 ag conf=-2;S1P1 ag=1
Cc1cccc(-n2c(O)c(C=Nc3ccc(Br)cn3)c(=O)[nH]c2=O)c1,-1,x,-2,7,-2,1,
CC1=CC2/C=C(\C)CCC(O)C(O)/C=C/C(=O)C23C(=O)NC(CC(C)C)C3C1C (centres undefined),64*,x,-5,-6,0,-1,S1P4 antag cf=114*;S1P1 antagonist=23
C=CCn1c(O)c(/C(C)=N/N2CCCCCC2)c(=O)[nH]c1=O,-7,x,-15,7,x,3,
